What was measured:
[1] = system: Human immunodeficiency virus 1; assay: Antiviral activity against wild-type HIV-1 NL4-3 harboring vesicular stomatitis virus glycoprotein infected in HEK293T cells pretreated with cells for 15 mins followed by viral infection measured after 48 hrs by luciferase reporter gene assay; assay type: functional, cell-based; settings: Human immunodeficiency virus 1, NL4-3, HEK-293T
Summary of the method: (§1)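 VSV-G-pseudotyped HIV-1 (wild-type or RT mutant) produced by co-transfection of HEK293T cells (calcium phosphate), supernatant harvested 48 h, 0.22 µm filtered, normalised by p24 ELISA to 0.2 ng p24/mL.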

[2] = Cytotoxicity against HEK293T cells at 10 uM after 48 hrs by cell proliferation assay; assay type: toxicity, cell-based; settings: human, hek-293t
Summary of the method: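 HEK 293T cells seeded at 1×10^4 cells/well, treated next day with serially diluted compounds and cultured 48 h; viability read with a cell proliferation assay kit per manufacturer's instructions. Footnote reports testing at a final concentration of 10 μM.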

[3] = system: Human immunodeficiency virus 1; assay: Ratio of IC50 for HIV-1 NL4-3 harboring RT-K103N mutant infected in HEK293T cells co-expressing vesicular stomatitis virus glycoprotein to IC50 for wild-type HIV-1 NL4-3 infected in HEK293T cells co-expressing vesicular stomatitis virus glycoprotein; assay type: functional, HEK-293T
[4] = system: Human immunodeficiency virus 1; assay: Ratio of IC50 for HIV-1 NL4-3 harboring RT-Y181C mutant infected in HEK293T cells co-expressing vesicular stomatitis virus glycoprotein to IC50 for wild-type HIV-1 NL4-3 infected in HEK293T cells co-expressing vesicular stomatitis virus glycoprotein; assay type: functional, HEK-293T
Summary of the method: (§2)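 Fold change: mean IC50 against each RT-mutant VSV-G-pseudotyped virus divided by IC50 against wild-type pseudovirus. Both values come from the same HEK293T assay: 0.2 ng p24/mL inoculum, compound added 15 min before infection, luciferase read-out at 48 h.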

[5] = system: Human immunodeficiency virus 1; assay: Antiviral activity against HIV-1 NL4-3 harboring RT-K103N/V108I double mutant infected in HEK293T cells coexpressing vesicular stomatitis virus glycoprotein pretreated with cells for 15 mins followed by viral infection measured after 48 hrs by luciferase reporter gene assay; assay type: functional, cell-based; settings: hek-293t; summary of the method: as §1
[6] = system: Human immunodeficiency virus 1; assay: Ratio of IC50 for HIV-1 NL4-3 harboring RT-K103N/V108I double mutant infected in HEK293T cells co-expressing vesicular stomatitis virus glycoprotein to IC50 for wild-type HIV-1 NL4-3 infected in HEK293T cells co-expressing vesicular stomatitis virus glycoprotein; assay type: functional, HEK-293T; summary of the method: as §2
[7] = system: Human immunodeficiency virus 1; assay: Antiviral activity against HIV-1 NL4-3 harboring RT-Y188L mutant infected in HEK293T cells coexpressing vesicular stomatitis virus glycoprotein pretreated with cells for 15 mins followed by viral infection measured after 48 hrs by luciferase reporter gene assay; assay type: functional, cell-based; settings: hek-293t; summary of the method: as §1
[8] = system: Human immunodeficiency virus 1; assay: Antiviral activity against HIV-1 NL4-3 harboring RT-Y181C mutant infected in HEK293T cells coexpressing vesicular stomatitis virus glycoprotein pretreated with cells for 15 mins followed by viral infection measured after 48 hrs by luciferase reporter gene assay; assay type: functional, cell-based; settings: hek-293t; summary of the method: as §1
[9] = system: Human immunodeficiency virus 1; assay: Ratio of IC50 for HIV-1 NL4-3 harboring RT-Y188L mutant infected in HEK293T cells co-expressing vesicular stomatitis virus glycoprotein to IC50 for wild-type HIV-1 NL4-3 infected in HEK293T cells co-expressing vesicular stomatitis virus glycoprotein; assay type: functional, HEK-293T; summary of the method: as §2
[10] = system: Human immunodeficiency virus 1; assay: Antiviral activity against HIV-1 NL4-3 harboring RT-K103N mutant infected in HEK293T cells coexpressing vesicular stomatitis virus glycoprotein pretreated with cells for 15 mins followed by viral infection measured after 48 hrs by luciferase reporter gene assay; assay type: functional, cell-based; settings: hek-293t; summary of the method: as §1
[11] = Inhibition of wild-type HIV-1 reverse transcriptase RNA-dependent DNA polymerase activity assessed as reduction in digoxigenin-11-dUTP incorporation using poly(rA)/oligo(dT) as template/primer incubated for 1 hr; parameters: species or system Human immunodeficiency virus 1

| SMILES | IC50 [1] | Activity [2] | IC50 [11] | also measured |
| --- | --- | --- | --- | --- |
| Fc1cc(F)cc(Cc2sc(NCc3ccc4c(c3)CCO4)nc2-c2ccc(Cl)cc2Cl)c1 | 68 nM | Non-Toxic |  |  |
| COc1ccccc1Cc1sc(NCc2ccc3c(c2)CCO3)nc1-c1cc(F)cc(F)c1 | 7320 nM | Non-Toxic |  |  |
| Fc1cc(F)cc(Cc2sc(NCc3ccc4c(c3)CCO4)nc2-c2ccc(F)cc2F)c1 | 13.9 to 14 nM | Non-Toxic |  | Ratio IC50 [3]: 14; Ratio IC50 [4]: 79; IC50 [5]: 3900 nM; Ratio IC50 [6]: 218; IC50 [7]: 7000 nM; IC50 [8]: 1100 nM; Ratio IC50 [9]: 504; IC50 [10]: 200 nM |
| Fc1cc(F)cc(Cc2sc(NCc3ccc4c(c3)CCO4)nc2-c2ccccc2Cl)c1 | 10 nM | Non-Toxic | 25 nM | Ratio IC50 [3]: 7.8; Ratio IC50 [4]: 39; IC50 [5]: 300 nM; Ratio IC50 [6]: 29; IC50 [7]: 1400 nM; IC50 [8]: 400 nM; Ratio IC50 [9]: 136; IC50 [10]: 80 nM |
| Clc1ccccc1-c1nc(NCc2ccc3c(c2)CCO3)sc1Cc1c(Cl)cccc1Cl | 22 nM | Non-Toxic |  |  |
| COc1ccccc1Cc1sc(NCc2ccc3c(c2)CCO3)nc1-c1ccc(Cl)cc1Cl | 88 nM | Non-Toxic |  |  |
| COc1ccccc1Cc1sc(NCc2ccc3c(c2)CCO3)nc1-c1ccccc1F | 10 nM | Non-Toxic | 20 nM |  |
| Fc1ccccc1-c1nc(NCc2ccc3c(c2)CCO3)sc1Cc1c(Cl)cccc1Cl | 32 nM | Non-Toxic |  |  |
| Fc1cc(F)cc(Cc2sc(NCc3ccc4c(c3)CCO4)nc2-c2ccccc2F)c1 | 10 nM | Non-Toxic | 64 nM |  |
| Fc1ccc(-c2nc(NCc3ccc4c(c3)CCO4)sc2Cc2c(Cl)cccc2Cl)c(F)c1 | 21 nM | Non-Toxic |  |  |
| COc1ccccc1Cc1sc(NCc2ccc3c(c2)CCO3)nc1-c1ccccc1Cl | 10 nM | Non-Toxic | 14 nM |  |
